Results reported in ChEMBL document CHEMBL5357047, “The development of thymol-isatin hybrids as broad-spectrum antibacterial agents with potent anti-MRSA activity” (RSC Med Chem, 2024).
≈ marks a conversion by molar mass, not a printed value.

How the values were obtained:
Format in all cases: functional
[1] = system: Staphylococcus aureus; experiment: Antibacterial activity against Methicillin-resistant Staphylococcus aureus ATCC 33591 assessed as inhibition of bacterial growth at 50 uM measured after 48 hrs by agar well diffusion method; details: read-out: IZ
How it was run: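 Agar well diffusion on Mueller Hinton agar seeded with bacteria at 0.5 McFarland. […] Incubated 48 h at 37 °C aerobically; zone of inhibition diameter (mm) measured. Triplicate.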

[2] = system: Staphylococcus aureus; experiment: Antibacterial activity against clinically isolated Staphylococcus aureus RBRJ010 assessed as inhibition of bacterial growth measured after 48 hrs by broth microdilution method
[3] = system: Klebsiella pneumoniae; experiment: Antibacterial activity against clinically isolated Klebsiella pneumoniae RBRJ024 assessed as inhibition of bacterial growth at 50 uM measured after 48 hrs by agar well diffusion method; details: read-out: IZ
[4] = system: Klebsiella pneumoniae; experiment: Antibacterial activity against clinically isolated Klebsiella pneumoniae RBRJ019 assessed as inhibition of bacterial growth at 50 uM measured after 48 hrs by agar well diffusion method; details: read-out: IZ
[5] = system: Klebsiella pneumoniae; experiment: Antibacterial activity against Klebsiella pneumoniae MTCC 109 assessed as inhibition of bacterial growth at 50 uM measured after 48 hrs by agar well diffusion method; details: read-out: IZ
[6] = system: Escherichia coli; experiment: Antibacterial activity against clinically isolated Escherichia coli RBRJ013 assessed as inhibition of bacterial growth at 50 uM measured after 48 hrs by agar well diffusion method; details: read-out: IZ
[7] = system: Enterococcus faecalis; experiment: Antibacterial activity against clinically isolated Enterococcus faecalis RBRJ015 assessed as inhibition of bacterial growth at 50 uM measured after 48 hrs by agar well diffusion method; details: read-out: IZ
[8] = system: Staphylococcus epidermidis; experiment: Antibacterial activity against Staphylococcus epidermidis MTCC 435 assessed as inhibition of bacterial growth at 50 uM measured after 48 hrs by agar well diffusion method; details: read-out: IZ
[9] = system: Staphylococcus aureus; experiment: Antibacterial activity against clinically isolated Methicillin-resistant Staphylococcus aureus assessed as inhibition of bacterial growth at 50 uM measured after 48 hrs by agar well diffusion method; details: read-out: IZ
[10] = system: Staphylococcus aureus; experiment: Antibacterial activity against Staphylococcus aureus MTCC 740 assessed as inhibition of bacterial growth at 50 uM measured after 48 hrs by agar well diffusion method; details: read-out: IZ
[11] = system: Staphylococcus aureus; experiment: Antibacterial activity against clinically isolated Staphylococcus aureus RBRJ010 assessed as inhibition of bacterial growth at 50 uM measured after 48 hrs by agar well diffusion method; details: read-out: IZ
[12] = system: Staphylococcus aureus; experiment: Bactericidal activity against clinically isolated Staphylococcus aureus RBRJ010 assessed as inhibition of bacterial growth measured after 48 hrs by agar plate method
How it was run: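 MBC: 10 μL from wells showing no INT colour change after broth microdilution subcultured on drug-free Mueller Hinton agar, 48 h at 37 °C aerobically; lowest concentration with no visible growth taken as MBC (μM). Triplicate.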

[13] = system: Enterobacter cloacae; experiment: Antibacterial activity against clinically isolated Enterobacter cloacae RBRJ017 assessed as inhibition of bacterial growth at 50 uM measured after 48 hrs by agar well diffusion method; details: read-out: IZ
[14] = system: Acinetobacter baumannii; experiment: Antibacterial activity against clinically isolated Acinetobacter baumannii RBRJ027 assessed as inhibition of bacterial growth at 50 uM measured after 48 hrs by agar well diffusion method; details: read-out: IZ
[15] = system: Escherichia coli; experiment: Antibacterial activity against Escherichia coli MTCC 119 assessed as inhibition of bacterial growth at 50 uM measured after 48 hrs by agar well diffusion method; details: read-out: IZ
[16] = system: Pseudomonas aeruginosa; experiment: Antibacterial activity against Pseudomonas aeruginosa MTCC 424 assessed as inhibition of bacterial growth at 50 uM measured after 48 hrs by agar well diffusion method; details: read-out: IZ
[17] = system: Escherichia coli; experiment: Antibacterial activity against clinically isolated Escherichia coli RBRJ005 assessed as inhibition of bacterial growth at 50 uM measured after 48 hrs by agar well diffusion method; details: read-out: IZ
[18] = system: Enterococcus faecalis; experiment: Antibacterial activity against Enterococcus faecalis MTCC 439 assessed as inhibition of bacterial growth at 50 uM measured after 48 hrs by agar well diffusion method; details: read-out: IZ
[19] = system: Staphylococcus aureus; experiment: Bactericidal activity against Staphylococcus aureus MTCC 740 assessed as inhibition of bacterial growth measured after 48 hrs by agar plate method
How it was run: (§1)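 MBC: aliquots from microdilution wells without colour change subcultured on drug-free Mueller Hinton agar, 48 h at 37 °C aerobically. MBC is the lowest concentration with no visible growth. Triplicate.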

[20] = system: Staphylococcus aureus; experiment: Antibacterial activity against clinically isolated Methicillin-resistant Staphylococcus aureus assessed as inhibition of bacterial growth measured after 48 hrs by broth microdilution method
[21] = system: Staphylococcus aureus; experiment: Antibacterial activity against Methicillin-resistant Staphylococcus aureus ATCC 33591 assessed as inhibition of bacterial growth measured after 48 hrs by broth microdilution method
[22] = system: Staphylococcus aureus; experiment: Bactericidal activity against clinically isolated Methicillin-resistant Staphylococcus aureus assessed as inhibition of bacterial growth measured after 48 hrs by agar plate method
[23] = system: Staphylococcus aureus; experiment: Bactericidal activity against Methicillin-resistant Staphylococcus aureus ATCC 33591 assessed as inhibition of bacterial growth measured after 48 hrs by agar plate method; how it was run: as §1
[24] = system: Staphylococcus aureus; experiment: Antibacterial activity against Staphylococcus aureus MTCC 740 assessed as inhibition of bacterial growth measured after 48 hrs by broth microdilution method

| SMILES | zone of inhibition at 50 µM [1] | MIC [2] | zone of inhibition at 50 µM [3] | zone of inhibition at 50 µM [4] | zone of inhibition at 50 µM [5] | zone of inhibition at 50 µM [6] | zone of inhibition at 50 µM [7] | zone of inhibition at 50 µM [8] | zone of inhibition at 50 µM [9] | zone of inhibition at 50 µM [10] | zone of inhibition at 50 µM [11] | MBC [12] | zone of inhibition at 50 µM [13] | zone of inhibition at 50 µM [14] | zone of inhibition at 50 µM [15] | zone of inhibition at 50 µM [16] | zone of inhibition at 50 µM [17] | zone of inhibition at 50 µM [18] | MBC [19] | MIC [24] | further results |
| --- | --- | --- | --- | --- | --- | --- | --- | --- | --- | --- | --- | --- | --- | --- | --- | --- | --- | --- | --- | --- | --- |
| Cc1ccc(C(C)C)c(OCc2cn(CCN3C(=O)C(=O)c4cc(C)ccc43)nn2)c1 | 16 mm | 31.2 µM (≈ 13.1 µg/mL) | 15.7 mm | 15.4 mm | 16.6 mm | 11.4 mm | 16.3 mm | 19.6 mm | 16.2 mm | 18.2 mm | 21.2 mm | 62.5 µM (≈ 26.2 µg/mL) | 14.2 mm | 12.7 mm | 17.1 mm | 11.3 mm | 12.7 mm | 14.3 mm |  |  |  |
| COc1ccc2c(c1)C(=O)C(=O)N2CCn1cc(COc2cc(C)ccc2C(C)C)nn1 | 15.5 mm | 62.5 µM (≈ 27.2 µg/mL) | 14.9 mm | 14.6 mm | 15.3 mm | 11.1 mm | 11.3 mm | 16.4 mm | 15.3 mm | 16.2 mm | 20.3 mm | 125 µM (≈ 54.3 µg/mL) | 13.2 mm | 11.4 mm | 16.2 mm | 11.5 mm | 11.5 mm | 15.5 mm |  |  |  |
| Cc1ccc(C(C)C)c(OCc2cn(CCCN3C(=O)C(=O)c4cc(Br)ccc43)nn2)c1 | 21.5 mm |  | 13.3 mm | 13.2 mm | 14.3 mm | 15.5 mm | 12.2 mm | 17.2 mm | 21.2 mm | 21.2 mm | 19.3 mm |  | 14.2 mm | 11.2 mm | 14.1 mm | 11.4 mm | 15.4 mm | 12.1 mm | 62.5 µM (≈ 31.1 µg/mL) | 31.2 µM (≈ 15.5 µg/mL) | MIC [20]: 31.2 µM (≈ 15.5 µg/mL); MIC [21]: 62.5 µM (≈ 31.1 µg/mL); MBC [22]: 62.5 µM (≈ 31.1 µg/mL); MBC [23]: 125 µM (≈ 62.2 µg/mL) |
| Cc1ccc(C(C)C)c(OCc2cn(CCN3C(=O)C(=O)c4cc(F)ccc43)nn2)c1 | 15.3 mm |  | 13.2 mm | 14.2 mm | 15.2 mm | 14.2 mm | 19.3 mm | 17.3 mm | 16.6 mm | 20.3 mm | 19.2 mm |  | 14.2 mm | 11.9 mm | 13.3 mm | 14.2 mm | 14.3 mm | 15.1 mm | 125 µM (≈ 52.8 µg/mL) | 62.5 µM (≈ 26.4 µg/mL) |  |
| Cc1ccc(C(C)C)c(OCc2cn(CCCN3C(=O)C(=O)c4cc(I)ccc43)nn2)c1 | 20.5 mm |  | 12.7 mm | 11.3 mm | 12.3 mm | 11.2 mm | 11.1 mm | 14.2 mm | 20.2 mm | 20.2 mm | 19 mm |  | 13.7 mm | 11.5 mm | 13.2 mm | 11.6 mm | 12.3 mm | 11.7 mm | 125 µM (≈ 68 µg/mL) | 31.2 µM (≈ 17 µg/mL) | MIC [20]: 62.5 µM (≈ 34 µg/mL); MIC [21]: 62.5 µM (≈ 34 µg/mL); MBC [22]: 125 µM (≈ 68 µg/mL); MBC [23]: 125 µM (≈ 68 µg/mL) |
| COc1ccc2c(c1)C(=O)C(=O)N2CCCn1cc(COc2cc(C)ccc2C(C)C)nn1 | 25.3 mm | 15.6 µM (≈ 7 µg/mL) | 17.6 mm | 18.1 mm | 17.3 mm | 15.4 mm | 11.3 mm | 15.7 mm | 25.1 mm | 25.3 mm | 23.3 mm | 31.2 µM (≈ 14 µg/mL) | 13.5 mm | 12.3 mm | 16.5 mm | 16.4 mm | 17.2 mm | 12.6 mm | 125 µM (≈ 56.1 µg/mL) | 62.5 µM (≈ 28 µg/mL) | MIC [20]: 3.9 µM (≈ 1.75 µg/mL); MIC [21]: 7.8 µM (≈ 3.5 µg/mL); MBC [22]: 7.8 µM (≈ 3.5 µg/mL); MBC [23]: 15.6 µM (≈ 7 µg/mL) |
| Cc1ccc(C(C)C)c(OCc2cn(CCCCN3C(=O)C(=O)c4ccccc43)nn2)c1 | 19 mm |  | 15.6 mm | 14.4 mm | 15.2 mm | 11.5 mm | 17.6 mm | 16.2 mm | 19.6 mm | 22.1 mm | 16.2 mm |  | 12.6 mm | 11.2 mm | 16.5 mm | 13.7 mm | 13.6 mm | 13.2 mm | 31.2 µM (≈ 13.5 µg/mL) | 15.6 µM (≈ 6.75 µg/mL) |  |
